Reference: ChEMBL document CHEMBL1148425, “New fatty acid oxidation inhibitors with increased potency lacking adverse metabolic and electrophysiological properties” (Bioorg Med Chem Lett, 2004)

Legend:
[1] = Metabolic stability (% remaining at 30 mins) in human S9.; type: ADME; settings: human S9 fraction
In short: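 Incubated 30 min with human liver S9 (2 mg/mL protein, NADH added), n=2. Reported as % parent remaining.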

[2] = target: T1, Peroxisomal acyl-coenzyme A oxidase 1 (Rattus norvegicus) (UniProt P07872); assay: Inhibition of rat heart mitochondrial Palmitoyl-CoA oxidation at 30 uM
T1 sequence (whole entry): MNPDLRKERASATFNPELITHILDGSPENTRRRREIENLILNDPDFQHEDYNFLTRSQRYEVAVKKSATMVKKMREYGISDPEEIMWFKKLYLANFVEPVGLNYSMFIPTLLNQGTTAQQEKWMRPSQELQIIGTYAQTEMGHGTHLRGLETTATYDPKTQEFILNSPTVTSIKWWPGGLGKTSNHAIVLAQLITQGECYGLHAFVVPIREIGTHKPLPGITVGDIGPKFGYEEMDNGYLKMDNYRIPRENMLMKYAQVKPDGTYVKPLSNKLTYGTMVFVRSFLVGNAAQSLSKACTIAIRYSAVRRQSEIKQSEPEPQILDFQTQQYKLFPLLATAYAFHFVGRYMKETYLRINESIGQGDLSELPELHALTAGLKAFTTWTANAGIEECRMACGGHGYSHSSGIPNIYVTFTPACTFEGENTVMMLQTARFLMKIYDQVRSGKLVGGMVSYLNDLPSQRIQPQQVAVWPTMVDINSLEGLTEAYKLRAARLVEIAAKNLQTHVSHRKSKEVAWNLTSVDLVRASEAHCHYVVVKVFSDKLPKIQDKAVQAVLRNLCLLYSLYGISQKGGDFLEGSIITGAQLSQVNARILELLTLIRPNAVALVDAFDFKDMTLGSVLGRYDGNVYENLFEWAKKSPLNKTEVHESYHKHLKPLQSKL
In short: (§1)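 Rat heart mitochondrial preparations incubated with 1-[¹⁴C]-palmitoylCoA as the long-chain fatty acid oxidation substrate. Oxidation inhibition was reported as % inhibition at the listed test concentration, averaged from two or three measurements.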

[3] = Clearance of compound in rat after 1 mg/kg i.v. administration; type: ADME, organism-based; design: dose 1 mg/kg, route intravenous; settings: plasma, iv, read-out: Clp
[4] = Maximum concentration in rat after 2 mg/kg peroral administration; type: ADME, organism-based; design: dose 2 mg/kg, route oral; settings: in vivo, po
[5] = Total concentration in rat after 1 mg/kg i.v. administration in 24 hours; type: ADME, organism-based; design: dose 1 mg/kg, route intravenous; settings: in vivo, iv
[6] = Half life in rat after 2 mg/kg peroral administration; type: ADME, organism-based; design: dose 2 mg/kg, route oral; settings: in vivo, po
[7] = target: T2, Cytochrome P450 1A2 (Homo sapiens, UniProt P05177); assay: Inhibition of human cytochrome P450 1A2
T2 sequence (P05177 whole entry): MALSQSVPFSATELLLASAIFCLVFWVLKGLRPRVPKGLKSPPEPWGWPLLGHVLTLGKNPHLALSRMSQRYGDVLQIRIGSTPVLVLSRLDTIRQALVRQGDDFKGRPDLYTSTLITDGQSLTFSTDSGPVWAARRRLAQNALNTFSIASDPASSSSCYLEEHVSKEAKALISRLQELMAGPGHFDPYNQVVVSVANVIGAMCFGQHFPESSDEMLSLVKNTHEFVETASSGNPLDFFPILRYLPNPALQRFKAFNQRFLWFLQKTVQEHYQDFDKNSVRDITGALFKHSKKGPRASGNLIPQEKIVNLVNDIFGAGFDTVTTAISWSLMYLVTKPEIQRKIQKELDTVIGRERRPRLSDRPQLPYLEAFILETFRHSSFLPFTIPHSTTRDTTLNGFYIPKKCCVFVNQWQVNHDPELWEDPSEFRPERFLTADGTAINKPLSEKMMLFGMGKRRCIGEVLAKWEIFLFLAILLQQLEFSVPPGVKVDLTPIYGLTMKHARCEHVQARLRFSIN

[8] = organism: Cavia porcellus; assay: Electrophysiological effect on isolated guinea pig heart as change in H-V interval at 3 uM; type: functional
[9] = target: Cytochrome P450 2C9 (Homo sapiens, UniProt P11712); assay: Inhibition of cytochrome P450 2C9 (human)
Sequence of Cytochrome P450 2C9 (P11712 whole entry, the tested form may be a part): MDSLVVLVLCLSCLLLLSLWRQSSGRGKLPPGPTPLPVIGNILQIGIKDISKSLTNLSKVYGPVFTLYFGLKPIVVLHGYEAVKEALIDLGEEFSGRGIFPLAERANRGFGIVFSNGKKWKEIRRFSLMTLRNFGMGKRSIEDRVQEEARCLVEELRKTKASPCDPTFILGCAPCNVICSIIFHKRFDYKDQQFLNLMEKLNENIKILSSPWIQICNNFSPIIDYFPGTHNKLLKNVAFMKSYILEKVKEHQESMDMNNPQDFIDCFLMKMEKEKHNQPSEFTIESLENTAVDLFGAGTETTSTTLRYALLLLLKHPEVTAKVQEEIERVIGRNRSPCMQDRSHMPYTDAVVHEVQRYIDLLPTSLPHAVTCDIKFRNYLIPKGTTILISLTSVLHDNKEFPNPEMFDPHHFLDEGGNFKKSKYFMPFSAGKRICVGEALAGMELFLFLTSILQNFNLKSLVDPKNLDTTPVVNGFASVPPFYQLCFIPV

[10] = organism: Cavia porcellus; assay: Electrophysiological effect on isolated guinea pig heart as change in coronary perfusion pressure at 3 uM; type: functional
[11] = Oral bioavailability in rat (dose 2 mg/kg); type: ADME, organism-based; settings: in vivo
[12] = Volume of distribution of compound in rat after 1 mg/kg i.v. administration; type: ADME, organism-based; design: dose 1 mg/kg, route intravenous; settings: in vivo, iv, read-out: Vdss
[13] = organism: Cavia porcellus; assay: Electrophysiological effect on isolated guinea pig heart as change in S-H interval at 10 uM; type: functional
[14] = Half life in rat after 1 mg/kg i.v. administration; type: ADME, organism-based; design: dose 1 mg/kg, route intravenous; settings: in vivo, iv
[15] = organism: Cavia porcellus; assay: Electrophysiological effect on isolated guinea pig heart as change in S-H interval at 3 uM; type: functional
[16] = organism: Cavia porcellus; assay: Electrophysiological effect on isolated guinea pig heart as change in H-V interval at 10 uM; type: functional
[17] = Time to reach maximum concentration in rat after 2 mg/kg peroral administration; 4-6; type: ADME, organism-based; design: dose 2 mg/kg, route oral; settings: in vivo, po
[18] = organism: Cavia porcellus; assay: Electrophysiological effect on isolated guinea pig heart as change in coronary perfusion pressure at 10 uM; type: functional
[19] = target: T3, Cytochrome P450 3A4 (Homo sapiens, UniProt P08684); assay: Inhibition of human cytochrome P450 3A4
T3 sequence (P08684 whole entry): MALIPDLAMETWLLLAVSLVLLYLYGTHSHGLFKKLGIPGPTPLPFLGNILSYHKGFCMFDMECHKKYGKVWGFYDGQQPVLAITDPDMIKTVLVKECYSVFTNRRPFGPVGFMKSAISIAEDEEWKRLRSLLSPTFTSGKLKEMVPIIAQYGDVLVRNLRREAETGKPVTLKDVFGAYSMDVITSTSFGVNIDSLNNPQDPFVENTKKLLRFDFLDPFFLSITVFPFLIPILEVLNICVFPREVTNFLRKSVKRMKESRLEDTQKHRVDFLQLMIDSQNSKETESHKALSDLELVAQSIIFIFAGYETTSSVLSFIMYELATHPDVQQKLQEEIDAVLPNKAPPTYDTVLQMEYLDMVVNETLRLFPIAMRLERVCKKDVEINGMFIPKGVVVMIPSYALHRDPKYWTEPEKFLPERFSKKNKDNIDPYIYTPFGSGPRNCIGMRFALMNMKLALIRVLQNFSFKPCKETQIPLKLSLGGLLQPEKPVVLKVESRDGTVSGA

[20] = Total concentration in rat after 2 mg/kg peroral administration in 24 hours; type: ADME, organism-based; design: dose 2 mg/kg, route oral; settings: in vivo, po
[21] = target: T1, Peroxisomal acyl-coenzyme A oxidase 1 (Rattus norvegicus); assay: Inhibition of rat heart mitochondrial Palmitoyl-CoA oxidation at 100 uM; in short: as §1
[22] = target: T3, Cytochrome P450 3A4; assay: Inhibition of cytochrome P450 3A4 (human)
[23] = Time to reach maximum concentration in rat after 2 mg/kg peroral administration; type: ADME, organism-based; design: dose 2 mg/kg, route oral; settings: in vivo, po

Cc1nc2cc(OC[C@H](O)CN3CCN(CC(=O)Nc4cccc5[nH]ccc45)CC3)ccc2s1
remaining at 0.5 h [1]: 35%

Cc1nc2cc(OC[C@H](O)CN3CCN(CC(=O)Nc4cccc5nsnc45)CC3)ccc2s1
remaining at 0.5 h [1]: 11%

Cc1nc2cc(OC[C@H](O)CN3CCN(CC(=O)Nc4ccccc4-c4ccccc4)CC3)ccc2s1
inhibition [2]: 39%

Cc1nc2cc(OC[C@H](O)CN3CCN(CC(=O)Nc4cc(Cl)c(Cl)c(Cl)c4)CC3)ccc2s1
remaining at 0.5 h [1]: 34%

Cc1nc2cc(OC[C@H](O)CN3CCN(CC(=O)N[C@H]4CCCc5ccccc54)CC3)ccc2s1
remaining at 0.5 h [1]: 2%

Cc1nc2cc(OC[C@H](O)CN3CCN(CC(=O)Nc4ccc(C#N)cc4)CC3)ccc2s1
inhibition [2]: 42%

Cc1nc2cc(OC[C@H](O)CN3CCN(CC(=O)NCCc4ccccc4)CC3)ccc2s1
remaining at 0.5 h [1]: 27%

Cc1nc2cc(OC[C@H](O)CN3CCN(CC(=O)Nc4cccc5cccnc45)CC3)ccc2s1
remaining at 0.5 h [1]: 12%

Cc1nc2cc(OC[C@H](O)CN3CCN(CC(=O)N[C@H](C)c4ccccc4)CC3)ccc2s1
inhibition [2]: 23%

CCn1c2ccccc2c2cc(NC(=O)CN3CCN(C[C@@H](O)COc4ccc5sc(C)nc5c4)CC3)ccc21
clearance [3]: 13.5 mL/min/kg | Cmax [4]: 26.3 ng/mL | AUC at 24 h [5]: 1320 ng·h/mL | half-life [6]: 2.6 h | IC50 [7]: > 100 µM | Delta H-V [8]: 0 ms | IC50 [9]: > 100 µM | Delta CPP [10]: 0.7 mmHg | remaining at 0.5 h [1]: 62% | bioavailability [11]: 17.5% | Vd [12]: 3.4 L/kg | Delta S-H [13]: 1 ms | half-life [14]: 3 h | Delta S-H [15]: 0 ms | Delta H-V [16]: 0 ms | Tmax [17]: 6 h | Delta CPP [18]: -0.4 mmHg | IC50 [19]: 39 µM | AUC at 24 h [20]: 230 ng·h/mL

Cc1nc2cc(OC[C@H](O)CN3CCN(CC(=O)N[C@@H](C)c4ccc(F)cc4)CC3)ccc2s1
remaining at 0.5 h [1]: 10%

Cc1nc2cc(OC[C@H](O)CN3CCN(CC(=O)N[C@H]4CCc5ccccc54)CC3)ccc2s1
remaining at 0.5 h [1]: 1%

Cc1nc2cc(OC[C@H](O)CN3CCN(CC(=O)Nc4ccc(C(N)=O)cc4)CC3)ccc2s1
inhibition [21]: 35%

Cc1nc2cc(OC[C@H](O)CN3CCN(CC(=O)Nc4cccc5ncccc45)CC3)ccc2s1
remaining at 0.5 h [1]: 2%

Cc1nc2cc(OC[C@H](O)CN3CCN(CC(=O)Nc4ccc5c(c4)CCCC5)CC3)ccc2s1
remaining at 0.5 h [1]: 2%

Cc1nc2cc(OC[C@H](O)CN3CCN(CC(=O)Nc4cccc(-c5ccccc5)c4)CC3)ccc2s1
IC50 [7]: 6 µM | Delta H-V [8]: 0 ms | IC50 [9]: 24 µM | Delta CPP [10]: -4.3 mmHg | remaining at 0.5 h [1]: 58% | Delta S-H [15]: 3 ms | IC50 [22]: 37 µM

Cc1nc2cc(OC[C@H](O)CN3CCN(CC(=O)Nc4ccc(Oc5ccccc5)cc4)CC3)ccc2s1
remaining at 0.5 h [1]: 18%

COc1ccc(NC(=O)CN2CCN(C[C@@H](O)COc3ccc4sc(C)nc4c3)CC2)cc1
remaining at 0.5 h [1]: 41%

Cc1nc2cc(OC[C@H](O)CN3CCN(CC(=O)Nc4ccc(Oc5ccc(Cl)cc5)cc4)CC3)ccc2s1
remaining at 0.5 h [1]: 64%

Cc1nc2cc(OC[C@H](O)CN3CCN(CC(=O)NCc4ccc(Cl)cc4)CC3)ccc2s1
remaining at 0.5 h [1]: 16%

Cc1nc2cc(OC[C@H](O)CN3CCN(CC(=O)N[C@H](C)c4ccc5ccccc5c4)CC3)ccc2s1
remaining at 0.5 h [1]: 45%

Cc1nc2cc(OC[C@H](O)CN3CCN(CC(=O)Nc4cccc5ccccc45)CC3)ccc2s1
remaining at 0.5 h [1]: 50%

Cc1nc2cc(OC[C@H](O)CN3CCN(CC(=O)Nc4ccc(C(F)(F)F)cc4)CC3)ccc2s1
remaining at 0.5 h [1]: 28%

Cc1nc2cc(OC[C@H](O)CN3CCN(CC(=O)N[C@@H](C)c4ccccc4)CC3)ccc2s1
remaining at 0.5 h [1]: 23%

Cc1nc2cc(OC[C@H](O)CN3CCN(CC(=O)N[C@@H](C)c4cccc5ccccc45)CC3)ccc2s1
remaining at 0.5 h [1]: 10%

Cc1nc2cc(OC[C@H](O)CN3CCN(CC(=O)Nc4ccc(Cl)c(C(F)(F)F)c4)CC3)ccc2s1
remaining at 0.5 h [1]: 25%

Cc1nc2cc(OC[C@H](O)CN3CCN(CC(=O)Nc4ccc5c(c4)CCC5)CC3)ccc2s1
remaining at 0.5 h [1]: 15%

Cc1nc2cc(OC[C@H](O)CN3CCN(CC(=O)NC4CCCCC4)CC3)ccc2s1
remaining at 0.5 h [1]: 37%

Cc1nc2cc(OC[C@H](O)CN3CCN(CC(=O)NCC4CCCCC4)CC3)ccc2s1
remaining at 0.5 h [1]: 29%

Cc1nc2cc(OC[C@H](O)CN3CCN(CC(=O)NC4Cc5ccccc5C4)CC3)ccc2s1
remaining at 0.5 h [1]: 2%

Cc1ccc(NC(=O)CN2CCN(C[C@@H](O)COc3ccc4sc(C)nc4c3)CC2)cc1
remaining at 0.5 h [1]: 51%

Cc1nc2cc(OC[C@H](O)CN3CCN(CC(=O)N[C@H](C)c4cccc5ccccc45)CC3)ccc2s1
inhibition [2]: 24%

Cc1cc(NC(=O)CN2CCN(C[C@@H](O)COc3ccc4sc(C)nc4c3)CC2)c2ccccc2n1
inhibition [2]: 40%

Cc1nc2cc(OC[C@H](O)CN3CCN(CC(=O)Nc4c(C)cccc4C)CC3)ccc2s1
clearance [3]: 54.5 mL/min/kg | Cmax [4]: 26.1 ng/mL | AUC at 24 h [5]: 313 ng·h/mL | half-life [6]: 1.2 h | Tmax [23]: 0.83 h | IC50 [7]: > 100 µM | Delta H-V [8]: 4 ms | IC50 [9]: > 100 µM | Delta CPP [10]: -8 mmHg | remaining at 0.5 h [1]: 50% | bioavailability [11]: 19.5% | Vd [12]: 6.2 L/kg | half-life [14]: 1.4 h | Delta S-H [15]: 3 ms | IC50 [19]: 23 µM | AUC at 24 h [20]: 61.1 ng·h/mL

Cc1nc2cc(OC[C@H](O)CN3CCN(CC(=O)Nc4ccccc4)CC3)ccc2s1
remaining at 0.5 h [1]: 47%

Cc1nc2cc(OC[C@H](O)CN3CCN(CC(=O)Nc4ccccc4Oc4ccccc4)CC3)ccc2s1
inhibition [2]: 34%

Cc1nc2cc(OC[C@H](O)CN3CCN(CC(=O)Nc4ccc(Cl)c(Cl)c4)CC3)ccc2s1
remaining at 0.5 h [1]: 29%

Cc1nc2cc(OC[C@H](O)CN3CCN(CC(=O)N[C@@H](C)c4ccc5ccccc5c4)CC3)ccc2s1
remaining at 0.5 h [1]: 14%

Cc1nc2cc(OC[C@H](O)CN3CCN(CC(=O)Nc4ccc(-c5ccccc5)cc4)CC3)ccc2s1
IC50 [7]: 31 µM | Delta H-V [8]: 0.5 ms | IC50 [9]: 30 µM | Delta CPP [10]: -6.6 mmHg | remaining at 0.5 h [1]: 63% | Delta S-H [15]: 5 ms | IC50 [22]: 7.9 µM

Cc1nc2cc(OC[C@H](O)CN3CCN(CC(=O)N[C@H](C)c4ccc(F)cc4)CC3)ccc2s1
inhibition [2]: 40%

Cc1nc2cc(OC[C@H](O)CN3CCN(CC(=O)Nn4nnc5ccccc54)CC3)ccc2s1
inhibition [2]: 16%

Cc1nc2cc(OC[C@H](O)CN3CCN(CC(=O)Nc4cccc(Oc5ccccc5)c4)CC3)ccc2s1
remaining at 0.5 h [1]: 15%

Cc1nc2cc(OC[C@H](O)CN3CCN(CC(=O)N[C@@H]4CCc5ccccc54)CC3)ccc2s1
inhibition [2]: 50%
